Assay results gathered from unrelated publications.
Lines come from different studies, so protocols differ.
Organism: Escherichia coli
Read-out: microbial growth

| Compound | method | cell line | strain | time | MIC |
| --- | --- | --- | --- | --- | --- |
| COC(=O)c1cc(-c2cccc(NC(=O)Nc3cc(OC)ccc3OC)c2)on1 | broth dilution |  | ATCC25922 |  | > 64 µg/mL |
| CCCCCCC#Cc1cncc(-c2nnc(Sc3ccc([N+](=O)[O-])cc3[N+](=O)[O-])n2C)c1 |  |  |  |  | ≥ 20 µg/mL |
| C[C@H](CCC(=O)NCCCNCCCCNCCCN)[C@H]1CC[C@H]2[C@@H]3CC=C4C[C@@H](O)CC[C@]4(C)[C@H]3CC[C@]12C | broth dilution |  | MG1655 | 20 h | 64 µg/mL |
| COc1cccc(OC)c1C(=O)N[C@@H]1C(=O)N2[C@@H]1SC(C)(C)[C@@H]2C(=O)O | broth dilution |  | ATCCBAA2469 |  | > 2050 µg/mL |
| CNC(C)C1CCC(N)C(OC2C(N)CC(N)C(OC3OCC(C)(O)C(NC)C3O)C2O)O1 (stereo not drawn) | broth dilution |  | R477100 |  | 6 µM |
| CN[C@H](CC(C)C)C(=O)N[C@H]1C(=O)N[C@@H](CC(N)=O)C(=O)N[C@H]2C(=O)N[C@H]3C(=O)N[C@H](C(=O)N[C@H](C(=O)O)c4cc(O)cc(O)c4-c4cc3ccc4O)[C@H](O)c3ccc(c(Cl)c3)Oc3cc2cc(c3O[C@@H]2O[C@H](CO)[C@@H](O)[C@H](O)[C@H]2O[C@H]2C[C@](C)(N)[C@H](O)[C@H](C)O2)Oc2ccc(cc2Cl)[C@H]1O | broth dilution |  | ATCCBAA2469 |  | > 64 µg/mL |
| CC1(C)S[C@@H]2[C@H](NC(=O)[C@H](N)c3ccccc3)C(=O)N2[C@H]1C(=O)O | broth dilution | MDR |  | 16 h | 32 µg/mL |
| CSc1ccc(/C=C/c2cc(/C=C3\Sc4ccccc4N3CCCN3CCCC3)c3ccccc3[n+]2C)cc1.[I-] | broth dilution |  | ATCCBAA2469 |  | 32 µg/mL |
| Oc1cc(Cl)ccc1Oc1ccc(Cl)cc1Cl |  |  |  |  | > 3.2 µg/mL |
| COC(=O)c1cc(-c2cccc(NC(=O)Nc3ccc(Cl)cc3Cl)c2)on1 | broth dilution |  | ATCC25922 |  | > 64 µg/mL |
| Fc1c(F)c(F)c(-c2c(F)c(F)c(F)c(F)c2F)c(F)c1F |  |  | ATCC25922 |  | > 250 µg/mL |
| Cc1cc(/C=C2\Sc3ccccc3N2CCCN2CCCCC2)c2ccccc2[n+]1C.[I-] | broth dilution |  | ATCCBAA2469 |  | 4 µg/mL |
| COC(=O)c1cc(-c2ccc(OC)c(NC(=O)Nc3ccc(Cl)c(Cl)c3)c2)on1 | broth dilution |  | ATCC25922 |  | > 64 µg/mL |
| C[n+]1c(/C=C/c2c[nH]c3ccccc23)cc(/C=C2\Sc3ccccc3N2CCCN2CCCC2)c2ccccc21.[I-] | broth dilution |  | ATCCBAA2469 |  | 4 µg/mL |
| COC(=O)c1cc(-c2cccc(NC(=O)Nc3ccccc3F)c2)on1 | broth dilution |  | ATCC25922 |  | > 64 µg/mL |
| CC(=O)C1=C(O)C(CC(C)C)NC1=O (stereo not drawn) |  | K12 | K12 |  | > 200 µg/mL |
| C[n+]1ccc(/C=C2\Sc3ccccc3N2CCCN2CCCCC2)c2ccccc21.[I-] | broth dilution |  | ATCCBAA2469 |  | 4 µg/mL |
| COC(=O)c1cc(-c2cccc(NC(=O)Nc3cccc(Cl)c3)c2)on1 | broth dilution |  | ATCC25922 |  | > 64 µg/mL |
